Published values collected from several papers.
Lines come from different studies, so protocols differ.
Target: Receptor tyrosine-protein kinase erbB-4 (ERBB4, Homo sapiens, UniProt Q15303)

SMILES	test	conditions	quantity	value
C#Cc1n[nH]c2c(-c3cn([C@@H](C)c4ccccc4)c(=O)[nH]c3=O)cc(F)cc12	enzyme activity, inhibitor	0.1 µM	inhibition	-16.5%
Cn1cncc1[C@@](O)(COc1ccc(C#N)cc1-c1ccc(OC(F)(F)F)cc1)c1ccc(C#N)cc1	cell-free assay, competition with immobilised ligand	1 µM	remaining binding	100%
CC(C)(C)c1cc(C=C(C#N)C#N)cc(Br)c1O	enzyme activity, inhibitor	0.5 µM	remaining activity	94%
C#Cc1n[nH]c2c(-c3cn([C@@H](C)c4ccccn4)c(=O)[nH]c3=O)cc(F)cc12	enzyme activity, inhibitor	0.1 µM	inhibition	-15.6%
COc1ncccc1-c1cnn2ccc(N3CCN(C(=O)OC(C)C)CC3)nc12	binding, competition with immobilised ligand	1 µM	remaining binding	100%
Cn1cc(-c2cc(F)cc(N3CCn4c(cc5c4CCCC5)C3=O)c2CO)cc(Nc2ccc(N3CCN(C4COC4)CC3)cn2)c1=O	enzyme activity, inhibitor	0.1 µM	inhibition	8%
O=c1[nH]c2ccccc2n1C1CCN(Cc2ccc(-c3[nH]c4cc5ncnc5cc4nc3-c3ccccc3)cc2)CC1	cell-free assay	0.5 µM	remaining signal	105%
N#CC1(c2ccccn2)CCN(Cc2cc(C(=O)O)c(=O)n3ccccc23)CC1	cell-free assay, competition with immobilised ligand	1 µM	remaining binding	72%
Nc1ncc(-c2nc(N3CCOCC3)nc(N3CCOCC3)n2)c(C(F)F)n1	binding, competition with immobilised ligand	10 µM	remaining binding	60%
COc1cc(Nc2ncc(F)c(Nc3ccc4c(n3)NC(=O)C(C)(C)O4)n2)cc(OC)c1OC	binding, competition with immobilised ligand	10 µM	inhibition	89%
Cn1cc(-c2cccc(N3CCc4c(sc5c4CC(C)(C)C5)C3=O)c2CO)cc(Nc2ccncn2)c1=O	enzyme activity, inhibitor	1 µM	inhibition	0%
Cc1nn(C)cc1-c1nc2c(N3CCN(Cc4ccc(Cl)cc4)CC3)c(Cl)cnc2[nH]1	binding, competition with immobilised ligand	1 µM	remaining binding	100%
